Here are results for 7 molecules from ChEMBL document CHEMBL3593178, “Synthesis and evaluation of hedgehog signaling inhibitor with novel core system” (Bioorg Med Chem, 2015).

A short description of series [1]: In vivo inhibition of Gli1 mRNA expression in mouse bearing human PAN-04 cells assessed as expression level at 25 mg/kg, po bid after 24 hrs by qPCR analysis relative to control. The class given is functional. An outline of the steps:
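Nude mice bearing human primary pancreatic tumor PAN-04 given compound orally twice daily at 25 mg/kg; tumors excised 24 h after first dose, stored in RNAlater; mouse stromal Gli1 mRNA quantified with mouse Gli1 and mouse GAPDH probe sets; expressed relative to controls.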

Series [2] is described as follows: Inhibition of hedgehog signaling pathway in mouse NIH/3T3 cells after 48 hrs by Gli-luciferase reporter gene assay. The class given is cell-based. Particulars: NIH3T3, 48 h. An outline of the steps: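 NIH3T3 cells stably carrying Gli-luciferase reporter, kept in DMEM/10% FBS with 500 µg/mL G418, seeded at 7.5 × 10³ cells/well on collagen-coated plates overnight at 37 °C, 5% CO2; then recombinant mouse Shh-N plus compound (final 0.03–1000 nM, 5.8% FBS), n = 4 wells, 48 h; luciferase read with Bright-Glo; 0.1% DMSO ± 1 µg/mL Shh-N as controls; IC50 mean of four.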

Series [3] is described as follows: AUC (0 to 8 hrs) in non-fasted mouse at 10 mg/kg, po cassette dosing by LC/MS/MS analysis. The following applies: in vivo. The class given is ADME, organism-based. On the set-up: dose 10 mg/kg, time < 8 hr, route oral. An outline of the steps:
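Single 10 mg/kg oral cassette dose to nonfasted mice; blood sampled, plasma separated by centrifugation, deproteinized with MeCN containing internal standard, supernatant diluted in 10 mmol/L HCOONH4/0.2% formic acid–MeCN with 0.2% formic acid (9:1), recentrifuged, concentrations quantified by LC/MS/MS; AUC from 0 to 8 h.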

For `CCc1nc2c(nc1NC(=O)c1ccccc1)c(OCC(F)(F)F)c(C(=O)NC1CCN(C(=O)CO)CC1)n2C`, the “Gli1 mRNA expression relative to control” value in series [1] came to 57%. In series [2], this molecule returned an IC50 of 3.1 nM. In series [3], this molecule came in with an AUC(0-t) at 8 h of 925 ng·h/mL.

Consider `CCc1cc2c(nc1NC(=O)c1ccccc1)c(OCC(F)(F)F)c(C(=O)NC1CCN(C(=O)CO)CC1)n2C`, for which the “Gli1 mRNA expression relative to control” value in series [1] turned out to be 87%. In series [2], this molecule returned an IC50 of 3.9 nM. This molecule also registered an exposure AUC(0-t) at 8 h in series [3] of 984 ng·h/mL.

With `CCc1cc2c(cc1NC(=O)c1ccccc1)c(OCC(F)(F)F)c(C(=O)NC1CCN(C(=O)CO)CC1)n2C`, in series [1], the “Gli1 mRNA expression relative to control” value came out at 50%. Moreover, 2.6 nM corresponded to half-maximal inhibition in series [2] (IC50). In addition, the area under the curve AUC(0-t) at 8 h in series [3] amounted to 1270 ng·h/mL.

With `CCc1nc2c(cc1NC(=O)c1ccccc1)c(OCC(F)(F)F)c(C(=O)NC1CCN(C(=O)CO)CC1)n2C`, the “Gli1 mRNA expression relative to control” value in series [1] was found to be 24%. The molecule also gave an IC50 in series [2] of 3.6 nM. This molecule also gave an AUC(0-t) at 8 h in series [3] of 10800 ng·h/mL.

`CCc1nc2c(cc1CC(=O)c1ccccc1)c(OCC(F)(F)F)c(C(=O)NC1CCN(C(=O)CO)CC1)n2C` registered an IC50 in series [2] of 46 nM.

`CCc1nc2c(c(OCC(F)(F)F)c(C(=O)NC3CCN(C(=O)CO)CC3)n2C)c(=O)n1CC(=O)c1ccccc1` returned an IC50 in series [2] of 6.2 nM.

`CCc1cc2c(c(OCC(F)(F)F)c(C(=O)NC3CCN(C(=O)CO)CC3)n2C)c(=O)n1CC(=O)c1ccccc1` [TAK-441]: the “Gli1 mRNA expression relative to control” value in series [1] was found to be 4%. In series [2], half-maximal inhibition (IC50) was put at 4.4 nM. The molecule further gave an AUC(0-t) at 8 h in series [3] of 28300 ng·h/mL.
